Screening results: PubChem BioAssay, The Scripps Research Institute Molecular Screening Center
CHRM4 agonist = agonists of human muscarinic M4 receptor (CHRM4) | P08173 | activation, % at 3 µM | hit rate 0.14% among 360,000 | CHO-K1 hM4/Gqi5, Fluo-8 calcium fluorescence; vehicle 0%, full acetylcholine response 100%;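 active = activation above the run mean over all test wells plus 3 SD, cut at about 32% in these data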;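 note: peak over basal fluorescence ratio per well then scaled between controls; 0% = DMSO wells and 100% = acetylcholine at EC100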
Target sequence (P08173 whole entry, looked up): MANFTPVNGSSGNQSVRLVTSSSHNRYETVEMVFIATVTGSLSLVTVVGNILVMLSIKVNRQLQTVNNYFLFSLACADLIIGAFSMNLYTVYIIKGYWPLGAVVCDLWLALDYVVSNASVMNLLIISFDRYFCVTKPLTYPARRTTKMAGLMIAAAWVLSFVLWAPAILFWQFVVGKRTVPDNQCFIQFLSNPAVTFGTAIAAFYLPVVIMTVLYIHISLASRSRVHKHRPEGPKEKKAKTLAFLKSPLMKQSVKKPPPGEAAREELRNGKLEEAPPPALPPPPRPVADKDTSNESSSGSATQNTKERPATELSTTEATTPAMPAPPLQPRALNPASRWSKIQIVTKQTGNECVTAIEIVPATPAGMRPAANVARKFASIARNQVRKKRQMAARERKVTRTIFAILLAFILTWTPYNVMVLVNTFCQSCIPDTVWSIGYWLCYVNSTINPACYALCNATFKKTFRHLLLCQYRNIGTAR
M4 PAM = positive allosteric modulators of human muscarinic M4 receptor. hit rate 0.4% among 360,000. activation, % at 3 µM. CHO-K1 hM4/Gqi5, Fluo-8 calcium fluorescence, ACh EC20; 0% = ACh EC20, 100% = maximal ACh. P08173. AID 624126;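 active = activation above its plate's cutoff, the mean activation of sample wells plus 3 SD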
M4 antag = blocks acetylcholine activation of human M4 receptor | CHO-hM4 cells, ACh EC80, Fluo-8 calcium fluorescence | inhibition, % at 3 µM | hit rate 0.73% among 360,000 | AID 624125;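 active = inhibition above its plate's cutoff, the mean inhibition of sample wells plus 3 SD, cut at about 27% in these data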;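 note: 0% = acetylcholine EC80 with DMSO and 100% = DMSO without agonist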
TAAR1 ag = agonists of human TAAR1. CHO RD-HGA16 TAAR1, Fluo-8 calcium fluorescence; vehicle wells 0%, saturating PEA agonist 100%. activation, % at 3 µM. hit rate 0.99% among 360,000. AID 624467;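 active = activation above the mean activation of all test compounds in the run plus 3 SD, cut at about 38% in these data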
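Test system: RD-HGA16 (CHO) cells co-expressing Gα16 and hTAAR1 / Benchmarks: DMSO vehicle as 0%, PEA at EC100 as 100% / Repeats: no replicates (n 1) / Measure: % activation from peak over basal fluorescence ratio, DMSO-to-PEA scaled / Timing: 17-24 h plating, Fluo-8 75 min 37 °C, 30 min RT / Technique: kinetic Fluo-8 calcium fluorescence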
TAAR1 antagonist = antagonists of human TAAR1; Q96RJ0; hit rate 1.5% among 360,000; CHO RD-HGA16 TAAR1, Fluo-8 calcium fluorescence, antagonist; inhibition, % at 3 µM;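 active = inhibition above a per-plate cutoff, the mean inhibition of test compounds on that plate plus 3 SD, cut at about 49% in these data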;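 note: 0% = DMSO plus EC80 beta-PEA response and 100% = DMSO alone without agonist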
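Assay system: CHO-derived RD-HGA16 cells stably expressing human TAAR1 plus Gα16. Timing: 140 s kinetic read after compound, 140 s after agonist. Technique: kinetic Fluo-8 calcium fluorescence measurement. Measure: % inhibition of agonist calcium response.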
TAAR1 nonsel count = counter-screen for TAAR1 antagonists: nonselective antagonists; shares compounds with TAAR1 antagonist; inhibition, % at 3 µM; AID 651780; counterscreen cell line, calcium fluorescence, antagonist mode; hit rate 77% among 2,400; in the data active = inhibition above about 22%;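 note: CHO-Ga16 host cells stimulated with ATP at an EC80 level; 0% = agonist EC80 plus vehicle and 100% = vehicle without agonist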
TAAR1 antag conf = human TAAR1 antagonism, confirmed; AID 651785; hit rate 40% among 2,400; shares compounds with TAAR1 antagonist; TAAR1-expressing cells, fluorescence antagonist read-out; inhibition, % at 3 µM; in the data active = inhibition above about 49%;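 note: CHO-Ga16 host cells challenged with agonist PEA near its EC80; 0% = agonist at EC80 plus vehicle and 100% = vehicle with no agonist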
Ga16 ag counter = nonselective Ga16 agonist in TAAR1 antagonist counter-screen | shares compounds with TAAR1 antagonist | Ga16-expressing cells, calcium fluorescence, agonist counterscreen | activation, % at 3 µM | hit rate 18% among 2,400; in the data active = activation above about 12%;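 note: 0% = vehicle wells and 100% = saturating stimulus response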
TAAR1 ag count = counter-screen for human TAAR1 antagonists: TAAR1 agonists | shares compounds with TAAR1 antagonist | hTAAR1 cell line, fluorescence activation, agonist mode | activation, % at 3 µM | hit rate 2% among 2,400 | AID 651955; in the data active = activation above about 37%;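 note: CHO cells stably expressing TAAR1 with calcium dye readout; 0% = DMSO vehicle and 100% = full agonist response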
* hit, by the source's call. The list is not random: actives were taken first. Their share in the collection is about 3%.

For COc1ccc(-c2ccc(C#N)c(OC)n2)cc1 the results were CHRM4 agonist 0.9, M4 PAM -1.8, M4 antag -5.9, TAAR1 ag 14.9 and TAAR1 antagonist 5.8.
For Cc1ccc(/C=N/NC(=O)CSc2nnc(-c3ccc(Cl)cc3)n2-c2ccc(Cl)cc2)o1 the results were CHRM4 agonist 5.4, M4 PAM 3.0, M4 antag 2.5, TAAR1 ag 14.5, TAAR1 antagonist 55.9*, TAAR1 nonsel count 22.4*, TAAR1 antag conf 52.3*, Ga16 ag counter 7.1 and TAAR1 ag count 10.4.
For Cc1ccc(NC(=O)COC(=O)CN2C(=O)c3ccccc3C2=O)cc1 the results were CHRM4 agonist 1.6, M4 PAM 5.3, M4 antag 1.2, TAAR1 ag 14.9 and TAAR1 antagonist 11.1.
O=C(NC1CC1)c1cc(-c2ccccn2)nc2ccccc12 was read as CHRM4 agonist 4.5, M4 PAM -1.3, M4 antag -7.7, TAAR1 ag 8.9 and TAAR1 antagonist 23.2.
N=c1c2c(ncn1CCN1CCOCC1)Oc1cc(O)ccc1C2c1ccccc1 (stereo unspecified) was read as CHRM4 agonist 18.8, M4 PAM -27.6, M4 antag 10.7, TAAR1 ag 17.5, TAAR1 antagonist 75.2*, TAAR1 nonsel count 22.1*, TAAR1 antag conf 39.7, Ga16 ag counter 7.9 and TAAR1 ag count 10.5.
`CCOC(=O)c1cnc2ccc(OCC)cc2c1N1CCN(C)CC1` gave CHRM4 agonist 0.7, M4 PAM 19.0, M4 antag -2.7, TAAR1 ag -1.1 and TAAR1 antagonist 10.6.
Screening Cc1ccc2cc(C3CC(c4cccs4)=NN3S(C)(=O)=O)c(Cl)nc2c1 (stereo unspecified) returned CHRM4 agonist 2.9, M4 PAM -3.6, M4 antag -0.5, TAAR1 ag 3.8 and TAAR1 antagonist -11.4.
Cc1cc(C)cc(OCC(=O)Nc2ccc(N3CCN(C(=O)c4ccco4)CC3)cc2)c1 was read as CHRM4 agonist 26.6, M4 PAM -17.6, M4 antag 32.1*, TAAR1 ag 22.8, TAAR1 antagonist 74.3*, TAAR1 nonsel count 43.4*, TAAR1 antag conf 62.4*, Ga16 ag counter 12.1* and TAAR1 ag count 8.7.
Screening O=C(NCc1ccccc1)[C@H]1CCCN1C(=O)[C@H]1CCCN1C(=O)c1ccc(OC(F)(F)F)cc1 returned TAAR1 ag -1.3 and TAAR1 antagonist -2.3.
`COc1cccc(C(=O)Nc2cccc(-c3nnc(-c4ccccc4)o3)c2)c1` gave CHRM4 agonist 3.5, M4 PAM -10.2, M4 antag 11.2, TAAR1 ag 9.2, TAAR1 antagonist 74.0*, TAAR1 nonsel count 22.6*, TAAR1 antag conf 55.9*, Ga16 ag counter 7.1 and TAAR1 ag count 9.8.
`CN(C)S(=O)(=O)c1cc(NC(=O)COC(=O)CC2Sc3ccccc3NC2=O)ccc1Cl` (stereo unspecified) gave CHRM4 agonist 20.9, M4 PAM -5.8, M4 antag 4.0, TAAR1 ag 21.8, TAAR1 antagonist 62.2*, TAAR1 nonsel count 31.2*, TAAR1 antag conf 37.8, Ga16 ag counter 9.5 and TAAR1 ag count 4.9.
COC(=O)c1oc2c(c1C)C1(CCC2)SCCS1 was read as CHRM4 agonist -0.8, M4 PAM -2.9, M4 antag -19.2, TAAR1 ag 12.2, TAAR1 antagonist 95.3*, TAAR1 nonsel count -0.7, TAAR1 antag conf 82.5*, Ga16 ag counter 6.0 and TAAR1 ag count 0.5.
Screening NC(=O)c1nsc(C(=O)N(c2cccc(O)c2)C(C(=O)NC2CCCC2)c2ccc(Cl)cc2)c1N (stereo unspecified) returned CHRM4 agonist 7.1, M4 PAM -0.4, M4 antag 7.5, TAAR1 ag 0.3, TAAR1 antagonist 66.4*, TAAR1 nonsel count 24.9*, TAAR1 antag conf 53.0*, Ga16 ag counter 5.8 and TAAR1 ag count 11.5.
Screening CN(CC(=O)Nc1ccc(Cl)cc1)C(=O)c1cc(-c2cccs2)nn1-c1ccccc1 returned CHRM4 agonist 0.1, M4 PAM 3.5, M4 antag -3.1, TAAR1 ag 3.4, TAAR1 antagonist 66.4*, TAAR1 nonsel count 24.6*, TAAR1 antag conf 42.1, Ga16 ag counter 6.0 and TAAR1 ag count 3.7.
`Cc1ccccc1-c1nnc(SC(C)C(=O)NC2CCCC2)o1` (stereo unspecified) gave CHRM4 agonist 0.3, M4 PAM 0.9, M4 antag 2.3, TAAR1 ag -0.9 and TAAR1 antagonist -11.8.
For Cc1sc2ncnc(N3CCC(C(=O)Nc4cc(S(C)(=O)=O)ccc4Cl)CC3)c2c1C the results were CHRM4 agonist 20.1, M4 PAM -12.5, M4 antag 7.5, TAAR1 ag 14.0, TAAR1 antagonist 60.8*, TAAR1 nonsel count 26.4*, TAAR1 antag conf 38.4, Ga16 ag counter 8.1 and TAAR1 ag count 4.0.
Screening CC1(C)C2([N+](=O)[O-])CN(CCO)CC1([N+](=O)[O-])CN(CCO)C2 returned CHRM4 agonist 0.5, M4 PAM -1.1, M4 antag 2.0, TAAR1 ag 3.2 and TAAR1 antagonist 9.1.
CC(=O)Nc1ccc(C(=O)NNS(=O)(=O)c2ccc(C)cc2)cc1 was read as CHRM4 agonist 0.1, M4 PAM 1.5, M4 antag 1.2, TAAR1 ag 3.1 and TAAR1 antagonist 1.1.
Screening COc1ccc(C(=O)C2CCCN(C(=O)c3cccc(Cn4cccn4)c3)C2)cc1F (stereo unspecified) returned CHRM4 agonist 6.4, M4 PAM 0.9, M4 antag -7.0, TAAR1 ag 1.1 and TAAR1 antagonist -13.4.
Screening Cc1c(C(=O)NCCCN2CCCC2=O)oc2ccc(S(=O)(=O)N3CCOCC3)cc12 returned CHRM4 agonist 1.8, M4 PAM -2.8, M4 antag 6.5, TAAR1 ag 12.2 and TAAR1 antagonist -11.6.
For Cc1ccc(S(=O)(=O)Cc2ccc(C(=O)N3CCN(Cc4ccccc4)CC3)o2)cc1 the results were CHRM4 agonist 3.3, M4 PAM -2.3, M4 antag 3.7, TAAR1 ag 1.3 and TAAR1 antagonist -7.5.
